TRPC4 inh: inhibitors of mouse TRPC4 channel, primary screen, Fluo4 calcium, HEK293 TRPC4beta/mu-opioid cells; Short transient receptor potential channel 4 (Mus musculus), Q9QUQ5; DAMGO-evoked Fluo4 calcium flux; active compounds read low; B-score at 10 µM; 300,000 compounds, 0.39% hits; AID 2247, 2010;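 active means B-score over 3 SD under the library average, no early fluorescence shift, positive overall ratio signal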
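Material: HEK293 cells with stable TRPC4beta plus mu-opioid receptor expression; probe or stimulus: DAMGO in two steps, submaximal then maximal; technique: Fluo4 calcium fluorescence by kinetic imaging, 5 s 1 Hz baseline; measure: integrated fluorescence ratio relative to baseline, converted to per-well B score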
TRPC6 activator: mouse TRPC6 channel activators, primary screen, cell-based, HEK293, membrane potential dye. Short transient receptor potential channel 6 (Mus musculus), Q61143. HEK293-TRPC6 membrane potential dye fluorescence; active compounds read high. B-score at 10 µM. 310,000 compounds, 0.13% hits;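 active means B-score of the integrated fluorescence ratio above library mean plus 3 SD, and starting fluorescence ratio within library mean plus 5 SD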;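 further: higher score means more depolarization so channel activation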
TRPC4 potent: positive allosteric modulators of TRPC4, primary screen, cell-based, mouse TRPC4beta, HEK293 mu-opioid, Fluo-4 calcium | AID 2227, 2009 | B-score at 10 µM | Short transient receptor potential channel 4 (Mus musculus), Q9QUQ5 | DAMGO EC20, Fluo-4 Ca2+ flux; active compounds read high | 310,000 compounds, 0.42% hits;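 active means B-score of calcium response area above 5 SD of library B-scores, with initial fluorescence ratio within 5 SD of library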;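 further: B-score of integrated fluorescence ratio over time as area under calcium response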
TRPC4 agonist: activators of mouse TRPC4 channel, primary screen, Fluo4 calcium, HEK293 TRPC4beta/mu-opioid cells. Short transient receptor potential channel 4 (Mus musculus), Q9QUQ5. Fluo4 calcium fluorescence; active compounds read high. B-score at 10 µM. 310,000 compounds, 0.49% hits;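 active means B-score above 5 SD of library B-scores, and initial fluorescence ratio not above library mean plus 5 SD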;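 further: positive B-score marks a calcium rise read as TRPC4 activation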
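System – HEK293 cells stably co-expressing mouse TRPC4beta and mu-opioid receptor · Signal – Fluo4 calcium-sensitive dye fluorescence, kinetic, 1 Hz baseline · Benchmarks – buffer (low) and maximal DAMGO (high) · Read-out – B score of integrated fluorescence ratio per well · Incubation – dye loading 45 min room temperature, 110 s kinetic read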
TRPC6 inhibitor: mouse TRPC6 channel inhibitors, primary screen, cell-based, HEK293, membrane potential dye; Short transient receptor potential channel 6 (Mus musculus), Q61143; ACh-evoked depolarization; active compounds read low; 310,000 compounds, 1.1% hits; B-score at 10 µM;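 active means B-score under library mean minus 3 SD, initial fluorescence not abnormally high, positive integrated signal ratio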;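 further: B-score derived from integrated fluorescence ratio over the kinetic read; more negative B-score means stronger inhibition of depolarization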
* marks the source's active call; other numbers are inactive results; i = inactive; . = no result given. Most compounds without a hit are left out; they make up all but 2.3% or so of the library.

SMILES | TRPC4 inh | TRPC6 activator | TRPC4 potent | TRPC4 agonist | TRPC6 inhibitor
CN(CCCNC(=O)CCCOc1cc(=O)n(C)c2ccccc12)Cc1ccccc1 | i | i | 19* | i | i
CSc1nnc(-c2ccc(S(=O)(=O)N3CCCCC3)cc2)o1 | i | i | i | i | i
O=C(c1ccco1)N1CCN(CCCCOc2ccc(F)cc2)CC1 | i | i | i | i | i
COc1ccc(OCC(O)CNCc2ccco2)cc1 (stereo unspecified) | i | i | i | i | i
COc1ccc(CS(=O)(=O)CC(C)(O)c2ccccc2Cl)cc1 (stereo unspecified) | i | i | i | i | i
O=C(CCc1ccccc1)NNC(=S)NC(=O)c1ccccc1 | i | i | i | 150* | i
Cc1ccccc1-c1nc(CS(=O)(=O)CC(=O)NCCCN2CC(C)CC(C)C2)c(C)o1 (stereo unspecified) | i | i | i | 66* | i
Cc1ccc(N2CCN(c3ccc(C)cc3)C2c2cccnc2)cc1 | i | i | i | i | i
Cc1ccc(-n2nc(C(N)=O)nc2-c2ccccc2)cc1 | i | i | i | i | i
Cc1cc(C)nc(/N=C(\N)Nc2ccccc2-c2ccccc2)n1 | -6* | i | i | i | i
Cc1cc(OCC(=O)NNC(=S)NC(=O)c2cccs2)ccc1Cl | i | i | 19* | i | i
CC(=NCCN1CCN(C(C)=C2C(=O)c3ccccc3C2=O)CC1)C1=C(O)CC(C)(C)CC1=O | i | i | 14* | i | i
CCCSC(=O)N(CC)CC(=O)Nc1c(CC)cccc1CC | i | i | i | i | i
CN(C)CCNc1nc2c(c(=O)[nH]c(=O)n2C)n1CC(O)COc1ccc(Cl)cc1 (stereo unspecified) | i | i | i | i | i
COc1ccccc1C(=O)Nc1ccc2c(c1)CCCN2C(=O)c1cccs1 | -6* | i | i | i | i
O=C(NCCN1CCCC1)c1ccc2c(=O)n(CCc3ccccc3)c(=O)[nH]c2c1 | i | i | 12* | i | i
Cc1ccc(-c2cn(-c3ccc(SC(F)F)cc3)c3[n+]2CCC3)cc1 | i | i | i | i | i
CCCCN(CC)CCNC(=O)c1ccc2c(Cl)c3c(nc2c1)CCC3 | i | i | 12* | 132* | i
CCOc1ccc(S(=O)(=O)Nc2cccc(C(=O)NCC(c3ccccc3)N(C)C)c2)cc1 (stereo unspecified) | i | i | i | 198* | i
COc1ccc(C2C3=C(CC(C)(C)CC3=O)Oc3ncn(CC(C)C)c(=N)c32)cc1 (stereo unspecified) | i | i | i | i | i
O=C(N/N=C\c1cc2c(cc1Cl)OCO2)c1cccs1 | i | i | i | i | i
Cc1ccc(NC(=S)N2CCCN(Cc3ccc(F)cc3)C2)c(C)c1 | i | i | i | 60* | i
CC1(C)CC(NC(=O)c2ccncc2)CC(C)(C)N1O | i | i | i | 79* | i
Fc1ccccc1Sc1ccccc1CNC1=NCCN1 | -6* | i | i | i | i
CCN1CCN(c2ncc(C(=O)Nc3c(F)cc(F)cc3Br)c3ccccc23)CC1 | i | i | i | i | i
SMILES | TRPC4 inh | TRPC6 activator | TRPC4 potent | TRPC4 agonist | TRPC6 inhibitor
CN1CCN(C(=S)c2cn(CCOc3ccccc3)c3ccccc23)CC1 | i | i | i | i | i
C[C@H](C(=O)O)c1n[nH]c(=O)c2ccccc12 | i | i | i | i | i
COc1cc(OC)cc(C(=O)NCCCN2CCN(CCCNC(=O)c3cc(OC)cc(OC)c3)CC2)c1 | i | i | i | 119* | i
Cc1cc2nc3c(nc2cc1C)C(O)=C3O | i | i | i | i | i
COc1ccc(C(=O)CNc2cccc(F)c2)cc1 | i | i | i | i | i
Cc1ccccc1NC(=O)CSc1nnc2ccc(-c3cccnc3)nn12 | i | i | i | i | i
Cc1ccc(C)c(NS(=O)(=O)c2c(C)nn(C)c2C)c1 | i | i | i | i | i
COc1ccc(C)cc1NC(=O)CCCN1C(=O)C(c2ccccc2)Oc2cccnc21 (stereo unspecified) | i | i | i | i | i
COC(=O)NCC(c1ccc2c(c1)OCO2)N1CCN(c2ccccc2)CC1 (stereo unspecified) | i | i | i | 169* | i
O=c1cc(-c2ccccc2Cl)oc2c(NS(=O)(=O)c3cc(Cl)cc(Cl)c3O)ccc(O)c12 | . | i | i | 120* | i
O=C(CNCC1CCCCC1)Nc1ccc(OC(F)(F)F)cc1 | i | i | i | 43* | i
COc1ccc(C(=O)NNC(=S)NC(=O)c2ccc(OC)cc2)cc1 | i | i | i | 78* | i
O=C(CCn1c(=O)oc2ccccc21)Nc1ccc2c(c1)OCCO2 | i | i | i | i | i
Cc1ccccc1OCC(=O)Nc1ccccc1NC(=O)c1ccco1 | i | i | i | i | i
COc1ccccc1C(=O)NNC(=O)C1CC=CCC1 (stereo unspecified) | i | i | i | i | i
O=C(N/N=C/c1ccccc1[N+](=O)[O-])c1cnccn1 | i | i | 20* | i | i
CC(=O)OCCCN1C(=O)c2cccc3cc(Br)cc(c23)C1=O | -6* | i | i | i | i
NNc1ccc(Cc2ccc(Cl)cc2Cl)nn1 | i | i | 15* | i | i
COc1ccc(C(=O)NCC(c2ccc3c(c2)OCO3)N2CCN(c3ccc(OC)cc3)CC2)cc1 (stereo unspecified) | i | i | i | i | i
CCOC(=O)c1ccc(NC(=S)N2CCSC2c2ccc(Cl)cc2)cc1 (stereo unspecified) | i | i | 20* | i | i
COC(=O)c1ccc(N/C=C/C(=O)c2ccccc2)cc1 | i | i | i | i | i
c1ccc(-n2cc(CNCCc3cscn3)c(-c3ccc4c(c3)OCO4)n2)cc1 | i | i | i | 46* | i
Cc1cc(Br)cc(C)c1OCCCCN(C)C | i | i | 35* | i | i

Assay outcomes (PubChem BioAssay)
